Legend:
Format in all cases: functional, cell-based
KB = experiment: Cytotoxicity against human KB cells by MTT assay
Summary of the method: (§1)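 Modified MTT colorimetric assay on five human cancer lines (KB epidermoid, HeLa S3 cervical, MCF-7 breast, Hep G2 hepatocellular, HT-29 colon adenocarcinoma). Doxorubicin was run as positive control.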

HeLa S3 = experiment: Cytotoxicity against human HeLaS3 cells by MTT assay; summary of the method: as §1
MCF7 = experiment: Cytotoxicity against human MCF7 cells by MTT assay; summary of the method: as §1
HepG2 = experiment: Cytotoxicity against human HepG2 cells by MTT assay; summary of the method: as §1
HT-29 = experiment: Cytotoxicity against human HT-29 cells by MTT assay; summary of the method: as §1

Row | Compound | IC50 (KB) [µM] | IC50 (HeLa S3) [µM] | IC50 (MCF7) [µM] | IC50 (HepG2) [µM] | IC50 (HT-29) [µM]
1 | CC(C)=CCCC1(C)Oc2ccc3c(c2CC1O)O[C@H](c1ccc(O)cc1)CC3=O (stereo not given in full) | > 10 | > 10 | > 10 | > 10 | > 10
2 | C=C(C)/C=C/CC1(C)CCc2c(ccc3c2O[C@H](c2ccc(O)cc2)CC3=O)O1 (stereo not given in full) | > 10 | > 10 | > 10 | > 10 | > 10
3 | C=C(C)C(O)CC/C(C)=C/Cc1c(O)ccc2c1O[C@H](c1ccc(O)cc1)CC2=O (stereo not given in full) | > 10 | > 10 | > 10 | > 10 | > 10
4 | C/C(=C\Cc1c(O)ccc2c1O[C@H](c1ccc(O)cc1)CC2=O)C/C=C/C(C)(C)O | > 10 | > 10 | > 10 | > 10 | > 10
5 | C=C(C)C(O)CCC1(C)CCc2c(ccc3c2O[C@H](c2ccc(O)cc2)CC3=O)O1 (stereo not given in full) | > 10 | > 10 | > 10 | > 10 | > 10
6 | CC1=CCC(O)C(C)(C)C1Cc1c(O)ccc2c1O[C@H](c1ccc(O)cc1)CC2=O (stereo not given in full) | > 10 | > 10 | > 10 | > 10 | > 10
7 | COC(C)(C)/C=C/CC1(C)CCc2c(ccc3c2O[C@H](c2ccc(O)cc2)CC3=O)O1 (stereo not given in full) | > 10 | 8.6 | > 10 | > 10 | > 10
8 | CC(C)=CCC/C(C)=C/Cc1c(O)ccc2c1O[C@H](c1ccc(O)cc1)CC2=O | > 10 | > 10 | > 10 | > 10 | > 10
9 | CC(C)=CCCC1(C)CCc2c(ccc3c2O[C@H](c2ccc(O)cc2)CC3=O)O1 (stereo not given in full) | 9.9 | 8.1 | 9.9 | > 10 | > 10
10 | CC(C)=CCCC(C)(O)C1Cc2c(ccc3c2O[C@H](c2ccc(O)cc2)CC3=O)O1 (stereo not given in full) | > 10 | > 10 | > 10 | > 10 | > 10
11 | COC(C)(C)/C=C/C/C(C)=C/Cc1c(O)ccc2c1O[C@H](c1ccc(O)cc1)CC2=O | > 10 | > 10 | > 10 | > 10 | > 10
12 | CC1(CCC(O)C(C)(C)O)CCc2c(ccc3c2O[C@H](c2ccc(O)cc2)CC3=O)O1 (stereo not given in full) | > 10 | > 10 | > 10 | > 10 | > 10
13 | CC(C)=CCCC1(C)CCc2c(cc(O)c3c2O[C@H](c2ccc(O)cc2)CC3=O)O1 (stereo not given in full) | > 10 | 9.9 | > 10 | > 10 | > 10
14 | CC(C)(O)/C=C/CC1(C)CCc2c(ccc3c2O[C@H](c2ccc(O)cc2)CC3=O)O1 (stereo not given in full) | > 10 | 6.6 | > 10 | > 10 | > 10
15 | C=C(CCC=C(C)C)C(O)Cc1c(O)ccc2c1O[C@H](c1ccc(O)cc1)CC2=O (stereo not given in full) | > 10 | > 10 | > 10 | > 10 | > 10
16 | CC1(CCC2OC2(C)C)CCc2c(ccc3c2O[C@H](c2ccc(O)cc2)CC3=O)O1 (stereo not given in full) | > 10 | 8.3 | > 10 | > 10 | > 10
17 | COC(C=C(C)C)C/C(C)=C/Cc1c(O)ccc2c1O[C@H](c1ccc(O)cc1)CC2=O (stereo not given in full) | > 10 | > 10 | > 10 | > 10 | > 10
18 | COc1cccc2c1C(=O)c1c(O)c3c(c(O)c1C2=O)C[C@@](O)(C(=O)CO)C[C@@H]3O[C@H]1C[C@H](N)[C@H](O)[C@H](C)O1 [DOXORUBICIN] | 0.13 | 0.03 | 0.61 | 1.07 | 0.34
